Source: ChEMBL document CHEMBL3046885, “Toxicity of (+)- and (-)-gossypol to the plant pathogen, Rhizoctonia solani” (2002)
Values joined by “and” are separate entries in the source; they are usually repeats but may differ in a detail not shown here. Equal values may be shown once.

Assays:
[1] = tested on: Rhizoctonia solani; test: Antifungal activity against Rhizoctonia solani J-1 after 4 to 5 days; assay type: functional
Procedure, shortened: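 Mycelial suspension of strain J-1 (grown 3-4 days at 26-28 °C in potato dextrose broth with rifampicin, macerated in buffered defined medium, pH 6.3, 125 mM glucose). Mixed 1:1 with compound in medium/DMSO; 12 wells per concentration, DMSO controls. Incubated 48 h at 26-28 °C in dark, then plated on PDA and scored visually after 4-5 days. LD100 is the lowest concentration giving no growth. At least three assays.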

[2] = tested on: Rhizoctonia solani; test: Antifungal activity against Rhizoctonia solani J-1 after 72 hr by turbimetric assay; assay type: functional; conditions: read-out: ED50 (the source's name)
Procedure, shortened: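 Sieved macerated mycelium of strain J-1 was held 10 h in buffered defined medium (pH 6.3, 125 mM glucose), then mixed 1:1 with compound in medium/DMSO. Ten wells per concentration; DMSO control. Incubated at 26-28 °C in dark. OD750 was read from 72 h, every 12 h, until control OD reached 0.065-0.100. ED50 came from fractional effect versus concentration. Three plates per experiment, at least four experiments.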

Row | SMILES | LD100 [1] [µM] | EC50 ([2]; Rhizoctonia solani, J-1, 72 h) [µM] | EC50 [2]
1 | Cc1cc2c(C(C)C)c(O)c(O)c(C=O)c2c(O)c1-c1c(C)cc2c(C(C)C)c(O)c(O)c(C=O)c2c1O [GOSSYPOL] | >106 | 25.1 | 24.3 µM and 23.9 µM
2 | Cc1cc2c3c(c(O)c(O)c(C(C)C)c3c1)CO2 [DESOXYHEMIGOSSYPOL] | 41 | 3.52 | –
3 | COc1cc(O)c2c(C=O)c(O)c(O)c(C(C)C)c2c1 [HEMIGOSSYPOL-6-METHYL ETHER] | 55 | 13.1 | –
4 | CC1=Cc2cccc(C)c2C(=O)C1=O [O-HIBISCANONE] | 27 | 3.76 | –
5 | COc1c(C)cc2c3c(c(O)c(O)c(C(C)C)c13)CO2 [DESOXHEMIGOSSYPOL-6-METHYL ETHER] | 40 | 2.52 | –
6 | Cc1cc(O)c2c(C=O)c(O)c(O)c(C(C)C)c2c1 [HEMIGOSSYPOL] | 77 | 21.4 | –
